Experimental data from ChEMBL document CHEMBL2331117 (J Med Chem, 2013).
pIC50: −log10 of the molar value. Values after ≈ are worked out from the molar mass of the structure shown.

Experiments:
[1] = Inhibition of mTORC1 (unknown origin)-mediated 4EBP1 phosphorylation after 120 mins by ELISA; parameters: species or system Homo sapiens
[2] = Inhibition of mTORC1-mediated phosphorylation of S6 at serine 240/244 in human PC3 cells after 3 hrs by ELISA; format: cell-based; settings: PC-3, 3 h
[3] = Metabolic stability in mouse liver microsomes after 30 mins; format: ADME, Microsome; settings: read-out: Stability
[4] = Plasma concentration in mouse at 100 mg/kg, po after 1 hr; format: ADME, organism-based; parameters: dose 100 mg/kg, route oral
[5] = biological target: Phosphatidylinositol 4,5-bisphosphate 3-kinase catalytic subunit alpha isoform (Homo sapiens, UniProt P42336); assay: Inhibition of PI3Kalpha (unknown origin) using PIP2 as substrate after 2 hrs by luminescence assay
[6] = Plasma concentration in mouse at 100 mg/kg, po after 4 hrs; format: ADME, organism-based; parameters: dose 100 mg/kg, route oral
Cytochrome P450 2C9 = Cytochrome P450 2C9 (Homo sapiens, UniProt P11712); assay: Inhibition of CYP2C9 (unknown origin); format: ADME
Cytochrome P450 3A4 = Cytochrome P450 3A4 (Homo sapiens, UniProt P08684); assay: Inhibition of CYP3A4 (unknown origin); format: ADME
Cytochrome P450 2D6 = Cytochrome P450 2D6 (Homo sapiens, UniProt P10635); assay: Inhibition of CYP2D6 (unknown origin); format: ADME
[7] = Inhibition of mTORC2-mediated phosphorylation of AKT at serine 473 in human PC3 cells after 2 hrs and 50 mins by ELISA; format: cell-based; settings: PC-3
How it was run: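 Compound in 0.3% DMSO was added for 2 h 50 min, followed by 10 min stimulation with 20 ng/mL EGF. After formaldehyde fixation, pAKT (S473) and total AKT were detected by chemiluminescent cell ELISA. IC50 came from pAKT normalized to total AKT, relative to DMSO control. Mean, n ≥ 2.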

Cytochrome P450 2C8 = biological target: T1, Cytochrome P450 2C8 (Homo sapiens, UniProt P10632); assay: Inhibition of CYP2C8 (unknown origin); format: ADME
T1 sequence (P10632 whole entry): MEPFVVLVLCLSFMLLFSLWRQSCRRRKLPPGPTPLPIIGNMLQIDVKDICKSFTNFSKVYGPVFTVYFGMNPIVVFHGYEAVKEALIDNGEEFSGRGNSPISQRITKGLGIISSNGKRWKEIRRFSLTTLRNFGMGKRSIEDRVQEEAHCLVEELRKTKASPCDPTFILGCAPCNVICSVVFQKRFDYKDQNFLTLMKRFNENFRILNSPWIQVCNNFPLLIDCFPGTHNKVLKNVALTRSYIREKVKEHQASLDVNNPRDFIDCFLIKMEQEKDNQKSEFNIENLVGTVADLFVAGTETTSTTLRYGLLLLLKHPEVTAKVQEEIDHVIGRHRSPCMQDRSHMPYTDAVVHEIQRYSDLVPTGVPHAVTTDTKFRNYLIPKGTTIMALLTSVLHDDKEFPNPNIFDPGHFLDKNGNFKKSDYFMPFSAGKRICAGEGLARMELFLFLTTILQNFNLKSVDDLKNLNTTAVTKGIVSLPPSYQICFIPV

[8] = Kinetic solubility of the compound; format: physicochemical; settings: read-out: Kinetic_solubility
[9] = Apparent permeability across MDCK cells; format: ADME, cell-based, Canis lupus familiaris; settings: dog
Homo sapiens = species: Homo sapiens; assay: Selectivity ratio of IC50 for PI3Kalpha (unknown origin) to IC50 for mTOR (unknown origin)

Cytochrome P450 3A4, sequence (P08684 whole entry): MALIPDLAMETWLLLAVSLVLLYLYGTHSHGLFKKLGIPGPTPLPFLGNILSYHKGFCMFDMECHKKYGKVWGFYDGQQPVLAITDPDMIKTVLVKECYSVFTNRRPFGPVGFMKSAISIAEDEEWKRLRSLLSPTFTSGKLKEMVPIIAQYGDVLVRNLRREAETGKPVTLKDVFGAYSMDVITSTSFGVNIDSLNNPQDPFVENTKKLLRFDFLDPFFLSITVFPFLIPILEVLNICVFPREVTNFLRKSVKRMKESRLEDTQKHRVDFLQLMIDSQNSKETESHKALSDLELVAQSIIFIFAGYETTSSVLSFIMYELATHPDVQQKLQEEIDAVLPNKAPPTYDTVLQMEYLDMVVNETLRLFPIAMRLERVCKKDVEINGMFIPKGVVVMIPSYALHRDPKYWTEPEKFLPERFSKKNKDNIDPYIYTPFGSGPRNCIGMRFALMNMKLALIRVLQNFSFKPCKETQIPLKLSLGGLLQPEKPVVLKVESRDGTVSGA
Cytochrome P450 2D6, sequence (P10635 whole entry): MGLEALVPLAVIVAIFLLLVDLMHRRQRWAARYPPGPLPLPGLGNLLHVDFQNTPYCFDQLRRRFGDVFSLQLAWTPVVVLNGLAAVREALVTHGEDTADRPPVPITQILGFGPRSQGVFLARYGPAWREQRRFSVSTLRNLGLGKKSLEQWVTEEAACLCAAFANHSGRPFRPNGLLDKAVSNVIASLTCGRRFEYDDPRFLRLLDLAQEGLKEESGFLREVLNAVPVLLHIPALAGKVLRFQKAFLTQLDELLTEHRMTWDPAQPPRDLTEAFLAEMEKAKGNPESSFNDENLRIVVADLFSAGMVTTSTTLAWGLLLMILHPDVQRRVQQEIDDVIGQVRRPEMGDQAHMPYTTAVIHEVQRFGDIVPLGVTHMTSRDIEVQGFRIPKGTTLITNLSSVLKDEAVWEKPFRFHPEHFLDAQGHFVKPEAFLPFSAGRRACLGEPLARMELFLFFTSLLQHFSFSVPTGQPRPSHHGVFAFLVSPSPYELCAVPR
Phosphatidylinositol 4,5-bisphosphate 3-kinase catalytic subunit alpha isoform, sequence (P42336 whole entry, canonical isoform): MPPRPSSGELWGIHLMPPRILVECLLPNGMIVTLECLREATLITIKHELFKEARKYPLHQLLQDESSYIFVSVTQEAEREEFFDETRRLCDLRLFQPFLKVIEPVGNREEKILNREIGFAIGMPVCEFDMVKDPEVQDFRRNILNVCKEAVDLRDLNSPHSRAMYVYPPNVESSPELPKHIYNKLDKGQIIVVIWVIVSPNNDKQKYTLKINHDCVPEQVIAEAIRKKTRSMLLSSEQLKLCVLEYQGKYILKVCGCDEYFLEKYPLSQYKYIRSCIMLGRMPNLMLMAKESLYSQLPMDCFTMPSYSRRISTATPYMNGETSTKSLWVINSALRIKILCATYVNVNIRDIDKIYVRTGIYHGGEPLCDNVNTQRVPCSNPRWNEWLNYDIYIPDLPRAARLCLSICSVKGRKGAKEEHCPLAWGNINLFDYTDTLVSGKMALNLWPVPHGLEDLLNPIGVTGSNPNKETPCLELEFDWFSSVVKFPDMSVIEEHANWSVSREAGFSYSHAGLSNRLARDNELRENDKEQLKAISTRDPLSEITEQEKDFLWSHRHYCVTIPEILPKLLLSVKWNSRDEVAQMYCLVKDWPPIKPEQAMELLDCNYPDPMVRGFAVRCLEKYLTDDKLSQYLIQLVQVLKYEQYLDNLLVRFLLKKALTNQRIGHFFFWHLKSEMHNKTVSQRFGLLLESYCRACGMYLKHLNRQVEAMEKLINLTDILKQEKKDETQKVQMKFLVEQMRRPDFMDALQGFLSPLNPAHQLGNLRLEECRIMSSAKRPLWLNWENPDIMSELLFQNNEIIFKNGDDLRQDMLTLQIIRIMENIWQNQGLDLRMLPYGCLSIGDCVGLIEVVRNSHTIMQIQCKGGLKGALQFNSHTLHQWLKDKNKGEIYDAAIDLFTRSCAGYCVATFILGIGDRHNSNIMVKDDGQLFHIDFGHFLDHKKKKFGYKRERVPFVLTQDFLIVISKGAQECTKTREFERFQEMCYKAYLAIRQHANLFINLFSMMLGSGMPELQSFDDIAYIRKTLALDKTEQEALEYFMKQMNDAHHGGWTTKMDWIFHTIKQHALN
Cytochrome P450 2C9, sequence (P11712 whole entry): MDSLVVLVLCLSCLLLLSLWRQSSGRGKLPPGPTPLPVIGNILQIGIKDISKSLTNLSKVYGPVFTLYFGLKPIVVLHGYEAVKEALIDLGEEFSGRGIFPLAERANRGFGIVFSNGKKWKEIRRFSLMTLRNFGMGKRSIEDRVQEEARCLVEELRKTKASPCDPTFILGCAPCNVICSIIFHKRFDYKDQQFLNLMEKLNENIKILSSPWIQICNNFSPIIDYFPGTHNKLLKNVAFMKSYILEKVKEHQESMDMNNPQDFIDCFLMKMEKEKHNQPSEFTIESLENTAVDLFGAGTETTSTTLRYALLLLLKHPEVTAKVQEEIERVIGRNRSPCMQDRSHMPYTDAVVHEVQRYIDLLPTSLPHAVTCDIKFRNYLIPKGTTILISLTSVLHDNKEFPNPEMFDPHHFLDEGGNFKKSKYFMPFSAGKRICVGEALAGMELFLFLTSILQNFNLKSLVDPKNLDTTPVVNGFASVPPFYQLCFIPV

pIC50 [1]	pIC50 [2]	remaining at 0.5 h [3] [%]	concentration at 1 h [4] [nM]	pIC50 [5]	concentration at 4 h [6] [nM]	INH (Cytochrome P450 2C9) [µM]	INH (Cytochrome P450 3A4) [µM]	INH (Cytochrome P450 2D6) [µM]	pIC50 [7]	INH (Cytochrome P450 2C8) [µM]	solubility kinetic [8] [µM]	Papp [9] [×10⁻⁶ cm/s]	Ratio IC50 (Homo sapiens)	SMILES
8.36	6.47	82	7800	6.17	1000	3	3.8	8.1	6.09	> 20	–	–	–	CS(=O)(=O)c1ccc(C(=O)N2CCOc3ccc(-c4ccc5nc[nH]c5c4)cc3C2)cc1
8.46	6.17	60	–	6.59	–	–	–	–	–	–	–	–	–	O=C(c1ccc(C(=O)C(F)(F)F)cc1)N1CCOc2ccc(-c3ccc4cn[nH]c4c3)cc2C1
7.55	5.93	87	–	< 5.52	–	–	–	–	5.48	–	–	–	–	CCCc1cc(S(C)(=O)=O)ccc1C(=O)N1CCOc2ccc(-c3ccc4nc[nH]c4c3)cc2C1
8.28	6.46	45	–	6.16	–	4.2	3	9.2	6.34	3.4	–	–	–	CS(=O)(=O)c1ccc(C(=O)N2CCOc3ccc(-c4ccc5nc[nH]c5c4)cc3C2)c(Br)c1
7.89	5.93	100	–	5.54	–	18.8	> 20	> 20	5.71	> 20	–	–	–	CS(=O)(=O)c1ccc(C(=O)N2CCOc3ccc(-c4ccc(N)nc4)cc3C2)cc1
6.94	–	–	–	6.62	–	–	–	–	–	–	–	–	–	CC(=O)Nc1cccc(-c2ccc3c(c2)CN(C(=O)c2ccc(C(=O)C(F)(F)F)cc2)CCO3)c1
7.63	6.47	58	–	6.15	–	9	3.5	9.2	5.97	5.4	–	–	–	CS(=O)(=O)c1ccc(C(=O)N2CCOc3ccc(-c4ccc5nc[nH]c5c4)cc3C2)c(Cl)c1
< 5.00	–	–	–	< 5.00	–	–	–	–	–	–	–	–	–	O=C(c1ccc(C(=O)C(F)(F)F)cc1)N1CCOc2ccccc2C1
7.85	–	–	–	5.74	–	–	–	–	–	–	–	–	–	CC(=O)c1ccc(C(=O)N2CCOc3ccc(-c4ccc5cn[nH]c5c4)cc3C2)cc1
7.13	–	–	–	5.83	–	–	–	–	–	–	–	–	–	O=C(c1ccc(C(=O)C(F)(F)F)cc1)N1CCOc2ccc(-c3ccc4ccccc4c3)cc2C1
8.54	6.82	59	–	< 5.52	–	2.2	2.6	11.5	6.56	3.1	–	–	–	CCc1c(C(=O)N2CCOc3ccc(-c4ccc5nc[nH]c5c4)cc3C2)ccc(S(C)(=O)=O)c1F
7.53	6.14	3	–	5.98	–	–	–	–	–	–	–	–	–	O=C(c1ccc(C(=O)C(F)(F)F)cc1)N1CCOc2ccc(-c3cn[nH]c3)cc2C1
6.92	–	–	–	5.64	–	–	–	–	–	–	–	–	–	O=C(c1ccc(C(=O)C(F)(F)F)cc1)N1CCOc2ccc(-c3ccccc3)cc2C1
8.64	6.82	49	1500	7.05	400	0.8	2.3	4	–	6.2	< 1	0.98	–	O=C(c1ccc(C(=O)C(F)(F)F)cc1)N1CCOc2ccc(-c3ccc4nc[nH]c4c3)cc2C1
8.46	6.35	64	–	5.96	–	1.1	2.8	2.3	6.09	1.6	–	4.2	–	CNS(=O)(=O)c1ccc(C(=O)N2CCOc3ccc(-c4ccc5nc[nH]c5c4)cc3C2)cc1
7.02	–	–	–	6.40	–	–	–	–	–	–	40.1 (≈ 19.1 µg/mL)	1.69	4	O=C(c1ccc(C(=O)C(F)(F)F)cc1)N1CCOc2ccc(-c3cnc4ccccc4c3)cc2C1
7.14	–	–	–	5.95	–	–	–	–	–	–	–	–	–	O=C(c1ccc(C(=O)C(F)(F)F)cc1)N1CCOc2ccc(-c3cccnc3)cc2C1
8.24	6.37	51	–	< 5.52	–	2.9	4.1	9.3	6.00	5.4	–	–	–	Cc1cc(S(C)(=O)=O)ccc1C(=O)N1CCOc2ccc(-c3ccc4nc[nH]c4c3)cc2C1
8.18	6.23	68	–	6.34	–	–	–	–	5.91	–	–	–	–	Cc1cc(C(=O)N2CCOc3ccc(-c4ccc5nc[nH]c5c4)cc3C2)ccc1S(C)(=O)=O
6.47	–	–	–	5.61	–	–	–	–	–	–	–	–	–	CC(=O)c1ccc(C(=O)N2CCOc3ccc(-c4ccc5cnn(C)c5c4)cc3C2)cc1
6.69	–	–	–	< 5.52	–	–	–	–	–	–	–	–	–	CCNc1cc(S(C)(=O)=O)ccc1C(=O)N1CCOc2ccc(-c3ccc4nc[nH]c4c3)cc2C1
8.54	5.74	64	–	6.12	–	1.3	6.3	4.3	5.78	13.9	–	4.2	–	NS(=O)(=O)c1ccc(C(=O)N2CCOc3ccc(-c4ccc5nc[nH]c5c4)cc3C2)cc1
8.44	6.46	72	–	5.66	–	1.7	2.2	3.3	5.97	5	–	–	–	CCS(=O)(=O)c1ccc(C(=O)N2CCOc3ccc(-c4ccc5nc[nH]c5c4)cc3C2)cc1
< 5.00	–	–	–	< 5.00	–	–	–	–	–	–	–	–	–	c1ccc2ncc(-c3ccc4c(c3)CNCCO4)cc2c1
8.37	6.30	23	–	6.86	–	–	–	–	–	–	–	–	–	O=C(c1ccc(C(=O)C(F)(F)F)cc1)N1CCOc2ccc(-c3ccc4[nH]ncc4c3)cc2C1
8.46	6.51	74	–	5.96	–	1.6	1.9	3.1	6.17	3.6	–	–	–	O=C(c1ccc(C(F)(F)F)cc1)N1CCOc2ccc(-c3ccc4nc[nH]c4c3)cc2C1
9.30	6.62	50	1000	7.05	200	–	–	–	–	–	–	–	–	Cc1nc2ccc(-c3ccc4c(c3)CN(C(=O)c3ccc(C(=O)C(F)(F)F)cc3)CCO4)cc2[nH]1
6.70	–	–	–	5.50	–	–	–	–	–	–	–	–	–	O=C(c1ccccc1)N1CCOc2ccc(-c3cnc4ccccc4c3)cc2C1
8.28	6.63	50	–	< 5.52	–	5.4	2	> 20	6.16	5.6	–	–	–	CCc1cc(S(C)(=O)=O)ccc1C(=O)N1CCOc2ccc(-c3ccc4nc[nH]c4c3)cc2C1
8.85	6.48	94	–	5.63	–	6.4	3.4	9.6	6.36	3.4	–	–	–	Cc1c(C(=O)N2CCOc3ccc(-c4ccc5nc[nH]c5c4)cc3C2)ccc(S(C)(=O)=O)c1F
